# Most compounds without a hit are left out; they make up all but 4.5% or so of the library.
# p97 inhibitor: blocks human p97 ATPase activity; inhibition, % at 8 µM; 0.42% of 220,000 active; recombinant p97 ATPase, Kinase-Glo ATP luminescence, 3 h; P55072; in the data active = inhibition above about 15%;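 also: 0% = DMSO vehicle and 100% = wells lacking enzyme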
# CHOP inh: blocks CHOP induction under ER stress. CHO-K1 CHOP-promoter luciferase, tunicamycin-induced, 15-18 h. 3.8% of 220,000 active. inhibition, % at 10 µM;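 active = compounds that reduced the stress-induced luciferase reporter signal by more than about 70% of percent inhibition, limit read from the data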;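 also: 0% = tunicamycin plus vehicle and 100% = wells without tunicamycin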
# M18AAP inhibitor: blocks P. falciparum M18 aspartyl aminopeptidase | recombinant PfM18AAP, H-Glu-NHMec fluorogenic cleavage | 1.2% of 290,000 active | inhibition, % at 7.35 µM;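 active = inhibition above the campaign mean inhibition over all tested compounds plus 3 SD, cut at about 28% in these data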;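 also: 0% = plate median of test compound wells and 100% = 2 mM ZnCl2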
# XBP1 UPR activ: adaptive UPR (XBP1) activation. CHO-XBP1 luciferase reporter, IRE1-XBP1 UPR activation, luminescence; percent of tunicamycin response, DMSO as zero. activation, % at 20 µM. 0.33% of 330,000 active. AID 463104;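 active = versus positive control, 20 µM dose yields 30% or more activation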;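 also: 100% = tunicamycin at 10 µg/mL and 0% = DMSO only wells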
#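 Material: CHO-XBP1 cells stably carrying IRE1-XBP1-driven luciferase reporter | Medium: F12 with 10% serum | Compound dosing: 20 µM single concentration, DMSO 1% | Incubation: Overnight seeding at 37 °C, 6 h compound treatment at 37 °C | Detection: Steady-Glo luminescence read | Read-out basis: % activation of reporter signal versus tunicamycin and DMSO controls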
# HCV NS3 hel inh: blocks Hepatitis C virus NS3 helicase unwinding; 0.56% of 290,000 active; NS3 helicase DNA unwinding, Cy5 molecular beacon fluorescence; inhibition, % at 10.9 µM;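 active = inhibition above the mean of all tested compounds plus 3 SD, set per campaign, cut at about 35% in these data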;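 also: 0% = DMSO wells and 100% = thioflavine S control wells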
#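 Compound dosing – single dose, 10.9 µM nominal final, DMSO 0.8% final · System – NS3 helicase fragment of HCV · Buffer or medium – MOPS pH 6.5, MgCl2, DTT, Tween20, BSA · Signal – Cy5 beacon fluorescence read at start and 1 h · Also added – annealed dual-labelled DNA beacon duplex, ATP-started · Schedule – 1 h at 25 °C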
# UPR CHOP act: apoptotic UPR (CHOP) activation; CHO-CHOP luciferase reporter, luminescence; percent of tunicamycin response over DMSO baseline; activation, % at 10 µM; 0.34% of 330,000 active; AID 449763;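 active = at 10 µM dose, activation of 40% or more, normalized to positive control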;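 also: 100% = tunicamycin at 10 µg/mL and 0% = DMSO alone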
#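 System: CHO CHOP reporter cells. Amount: 500 cells per well. Buffer or medium: F12 medium, 10% FBS. Compound dosing: one dose, 10 µM in 0.5% DMSO. Incubation: 6 h compound exposure at 37 °C after overnight seeding. Technique: Steady-Glo luciferase luminescence. Benchmarks: tunicamycin and DMSO controls.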
# CHOP confirm: confirmation of CHOP induction inhibitors. 45% of 2,100 active. shares compounds with CHOP inh. AID 504437. inhibition, % at 10 µM. CHO-CHOP promoter luciferase reporter, tunicamycin-induced, luminescence;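 active = mean of three repeat readings of reporter signal inhibition above a set limit, cut at about 70% in these data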;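 also: 0% = tunicamycin plus vehicle and 100% = wells lacking tunicamycin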
# * = called active by the depositor; . = no result given.
SMILES,p97 inhibitor,CHOP inh,M18AAP inhibitor,XBP1 UPR activ,HCV NS3 hel inh,UPR CHOP act,CHOP confirm
Cc1ccc(-n2c(COc3c(C)cccc3C)nnc2SCC(=O)Nc2nccs2)cc1,2,33,-1,-2,0,0,.
COc1ccc(C(=O)N2CCN(c3ccc([N+](=O)[O-])c(-n4nc(C)cc4C)c3)CC2)cc1,-6,-3,-1,-3,8,3,.
CCOC(=O)C1C(=O)NC(SCC(=O)OC)=C(C#N)C1c1ccccc1OCC (centres undefined),-4,27,13,-3,22,-2,.
N#CC1=C(N)C2=CCCC[C@H]2[C@H](c2ccc(Br)cc2)C1(C#N)C#N,4,99*,14,.,14,.,24
Nc1nc2c(nc(Br)n2C2OC3COP(=O)(O)O[C@@H]3C2O)c(=O)[nH]1 (some centres undefined),.,19,.,.,.,.,.
CCOc1cccc(C2/C(=C(/O)c3ccc4c(c3)CC(C)O4)C(=O)C(=O)N2Cc2cccnc2)c1 (centres undefined),.,.,3,-2,10,-1,.
O=C(/C=C/c1ccccc1)C1C(=O)c2ccccc2C1=O,3,16,-2,-2,25,1,.
C[C@H](CO)N1C[C@H](C)[C@@H](CN(C)Cc2ccccc2)Oc2ccc(NC(=O)CCCCCC(=O)Nc3ccccc3N)cc2C1=O,.,.,.,-2,.,1,.
CCCCC(CC)Cn1c(N)c(C#N)c2nc3ccccc3nc21 (centres undefined),1,101*,1,-2,-7,1,133*
C=CCOC(=O)C1=C(C)NC(C)=C(C(=O)OCC=C)C1/C=C/c1ccccc1,-5,100*,5,-1,-16,0,105*
O=C(CCN1CCN(CCO)CC1)Nc1ccc(OCc2ccccc2)cc1,-2,2,-2,1,-13,-2,.
Cc1ccccc1N=C(NOCc1ccccc1)c1nonc1N,1,100*,1,-2,-4,0,32
CC(NO)/C(=N\O)c1cccs1 (centres undefined),3,106*,0,-3,-7,1,40
O=C1CCCN1CCCNc1nc2c(S(=O)(=O)c3ccc(Br)cc3)nnn2c2ccccc12,.,.,4,2,4,2,.
Cc1cc(=O)[nH]c(N=N/C(=N/Nc2ccccc2C)c2ccccc2)n1,-3,103*,4,7,0,-1,43
CCC1(c2ccc(F)cc2)NC(=O)N(CC(=O)N2CCN(C(=O)c3cccs3)CC2)C1=O (centres undefined),.,.,.,1,.,2,.
Cc1c(Cl)cccc1NC(=S)NC1CCCC1,.,.,1,0,-1,-1,.
COc1ccc(CC(=O)Nc2cccc(-c3nnc(-c4cccc(C)c4)o3)c2)cc1OC,-1,.,7,-7,-5,-5,113*
Cc1cc(-c2ccc(N3CCOCC3)cc2)nc2ccccc12,-4,-28,-3,1,-6,8,.
Nc1nc(-c2ccccc2)c(N=Nc2ccccc2Cl)s1,2,97*,1,0,-20,-2,80*
COc1ccc(/C=c2\sc3nc(-c4ccccc4)c(-c4ccccc4)n3c2=O)cc1OC,0,-18,10,-3,7,2,.
CC(C)c1nnc(SCC(=O)NC2CCCC2)n1C,.,.,1,-1,13,0,.
CS(=O)(=O)c1ccc(C(=O)OCC(=O)NC(=O)C2CCCCC2)cc1[N+](=O)[O-],4,97*,9,-11,2,19,10
CCOc1ccc(S(=O)(=O)Nc2ccc(F)cc2)c(C)c1C,2,106*,2,0,-7,0,59
CCOC(=O)/C(=C/c1ccc(OC(=O)c2ccccc2)cc1)C(C)=O,4,101*,1,18,0,4,-30
Cc1ccc(NC(=O)CSc2ncn[nH]2)c([N+](=O)[O-])c1,.,.,.,-2,.,1,.
